DENV2 CPE = inhibitors of DENV2 cytopathic effect, primary screen, cell-based, plate reader, single concentration. DENV2-infected cells, cytopathic effect rescue. CPE inhibition, % at 9.99 µM. 1.7% of 350,000 active. AID 651640, 2012; in the data active = CPE inhibition above about 20%, passing the limit was not always enough; inconclusive = no clear call, values can overlap the other calls; tested in BHK-21 cells
INS-1E GSIS act = GLuc luminescence reporter in INS-1E cells, primary screen for activators of glucose-dependent secretion of insulin | activation, % at 16.6 µM | INS-1E GLuc reporter insulin secretion, 2-3 h | 0.61% of 370,000 active | AID 743287, 2014;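 active = lowest replicate activation of at least 40%, so every replicate reaches that level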
miR122 inh = miR-122 Renilla sensor signal increase in Huh7, primary screen, miR-122 inhibitor project, cell-based, single point, plate reader. Huh7 miR-122 Renilla luciferase sensor, 48 h; neutral wells = 0, positive control = 100. AID 602342, 2012. 0.3% of 340,000 active. activation (reporter increase), % at 12.5 µM;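 active = mean replicate activation score at least 90 and every replicate individually at or above 90; inconclusive = only one of the two criteria met; inactive = neither criterion met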;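 also: higher luciferase means less miR-122 activity so hits act as miR-122 inhibitors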
F508del corr = F508del CFTR correction, initial screen, CFBE line, single point; CFBE cells, YFP halide quenching; stimulated with forskolin plus potentiator P3; % fluorescence drop versus neutral controls; activity (quench increase), % at 7.58 µM; 0.36% of 350,000 active;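 active = mean added fluorescence quench of at least 8% versus neutral control, with both replicates also reaching 8%; inconclusive = only one of the mean or replicate conditions met; inactive = mean below 8% and not both replicates reaching 8%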;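 also: cells transiently co-express mutant CFTR-F508del with the halide-sensitive YFP; corrector assay measuring rescue of mutant channel to the surface after 24 h compound exposure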
ERAP1 inh = human ERAP1 aminopeptidase inhibitors, primary screen, biochemical, single point, plate reader; recombinant ERAP1, Leu-AMC fluorescence, 60 min; AID 652197, 2013; inhibition, % at 10.7 µM; Endoplasmic reticulum aminopeptidase 1 (Homo sapiens), Q9NZ08; 0.15% of 340,000 active;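 active = mean replicate inhibition of at least 30%, or all replicates individually reaching that 30% level; inactive = mean below 30% and not every replicate reaching it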
E-selectin induc = E-selectin induction in HUVECs, primary screen, imaging, HUVEC, immunofluorescence imaging, single point; P16581; normalized: neutral wells 0, TNF-alpha wells 100; activation, % at 7.58 µM; 0.37% of 260,000 active; AID 686992, 2013;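 active = mean E-selectin-positive cell signal at least 10% of the positive control, reached in at least 60% of replicates, without over 20% cell loss; inconclusive = no rule given, readout overlaps actives, possibly toxicity-flagged; inactive = the rest, including those meeting only one limit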
Target sequence (P16581 whole entry, looked up): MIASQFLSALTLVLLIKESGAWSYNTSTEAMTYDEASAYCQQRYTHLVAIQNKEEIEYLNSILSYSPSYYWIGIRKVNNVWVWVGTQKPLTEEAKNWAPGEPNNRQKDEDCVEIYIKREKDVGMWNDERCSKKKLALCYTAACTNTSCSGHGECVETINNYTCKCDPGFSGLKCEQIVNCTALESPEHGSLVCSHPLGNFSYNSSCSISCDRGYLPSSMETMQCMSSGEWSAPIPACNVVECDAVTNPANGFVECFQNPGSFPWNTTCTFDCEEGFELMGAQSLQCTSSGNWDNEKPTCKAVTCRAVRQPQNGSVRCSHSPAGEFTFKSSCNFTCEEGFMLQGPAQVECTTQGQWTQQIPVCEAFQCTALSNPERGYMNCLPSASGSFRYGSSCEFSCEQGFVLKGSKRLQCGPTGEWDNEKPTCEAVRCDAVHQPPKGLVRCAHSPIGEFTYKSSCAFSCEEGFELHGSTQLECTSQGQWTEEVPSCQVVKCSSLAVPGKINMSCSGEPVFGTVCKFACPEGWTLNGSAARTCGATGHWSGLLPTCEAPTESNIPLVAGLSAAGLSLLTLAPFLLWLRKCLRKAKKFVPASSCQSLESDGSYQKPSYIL
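Read-out basis: % PE-positive cells; Test system: HUVEC primary endothelial cells; Technique: immunofluorescence imaging; Dosing: single-point compound dose.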
Numbers stand for hits. Hits are enriched below; roughly 2.6% of the tested compounds scored in any of these assays.

`Cc1noc(C)c1NC(=O)N(C)C[C@@H]1Oc2c(cccc2N(C)C)C(=O)N([C@H](C)CO)C[C@@H]1C` gave DENV2 CPE 24, INS-1E GSIS act inactive, miR122 inh inactive, F508del corr inactive, ERAP1 inh inactive and E-selectin induc inactive.
Screening CCCC1NC(=O)c2cc3ccccc3cc2-n2c1nc1ccc(F)cc1c2=O (stereo not drawn) returned DENV2 CPE 67.2, INS-1E GSIS act inactive, miR122 inh inactive, F508del corr inactive, ERAP1 inh inactive and E-selectin induc inactive.
O=C1c2ccccc2NC(c2cccc(O)c2)N1NS(=O)(=O)c1ccccc1 (stereo not drawn) was read as DENV2 CPE inactive, INS-1E GSIS act inactive, miR122 inh inactive, F508del corr inactive and ERAP1 inh 38.4.
For CCC(C(=O)Nc1c(C)cccc1C)n1c(-c2cnc(C)cn2)nc2ccccc21 (stereo not drawn) the results were DENV2 CPE inactive, INS-1E GSIS act inactive, F508del corr inactive, ERAP1 inh inactive and E-selectin induc inactive.
C[C@@H]1CN([C@@H](C)CO)C(=O)c2cc(NC(=O)c3ccncc3)ccc2O[C@@H](C)CCCCO[C@H]1CN(C)C(=O)Nc1ccc(F)cc1 was read as DENV2 CPE inactive, INS-1E GSIS act inactive, miR122 inh inactive, F508del corr inactive, ERAP1 inh inactive and E-selectin induc inactive.
Screening O=C(c1cccs1)N1CCC2(O)CCCCC2C1c1ccc(F)cc1 (stereo not drawn) returned INS-1E GSIS act 54.
CN(C)CCCNCCCCNC(=O)/C=N/O was read as miR122 inh inactive.
For C[C@H](CO)N1C[C@H](C)[C@@H](CN(C)CC2CC2)Oc2ccc(NC(=O)Cn3cnnn3)cc2CC1=O the results were DENV2 CPE inactive, INS-1E GSIS act inactive, miR122 inh inactive, F508del corr inactive, ERAP1 inh inactive and E-selectin induc inactive.
`Cc1ccc(S(=O)(=O)N(C)C[C@@H]2OCCCC[C@@H](C)Oc3ccc(NS(C)(=O)=O)cc3C(=O)N([C@@H](C)CO)C[C@H]2C)cc1` gave DENV2 CPE 36, INS-1E GSIS act inactive, miR122 inh inactive, F508del corr inactive, ERAP1 inh inactive and E-selectin induc inactive.
Screening Cc1cc(O)c(C(C)C)cc1NC(=O)c1ccccc1Cl returned DENV2 CPE 28, miR122 inh inactive, F508del corr inactive and ERAP1 inh inactive.
O=C(NNS(=O)(=O)c1cccc(Cl)c1Cl)c1cccc(S(=O)(=O)N2CCOCC2)c1 was read as DENV2 CPE inactive, INS-1E GSIS act inactive, miR122 inh inactive, ERAP1 inh inactive and E-selectin induc inactive.
For C[C@@H]1CN([C@H](C)CO)S(=O)(=O)c2ccc(-c3ccncc3)cc2O[C@H]1CN(C)C(=O)c1cccc(F)c1 the results were DENV2 CPE inactive, INS-1E GSIS act inactive, miR122 inh inactive, ERAP1 inh inactive and E-selectin induc inactive.
O=C(Nc1ccc(F)cc1)N1CC(=O)N2[C@H](CO)[C@H](c3ccc(C#CC4CC4)cc3)[C@H]2C1 was read as DENV2 CPE 35, INS-1E GSIS act inactive, F508del corr inactive, ERAP1 inh inactive and E-selectin induc inactive.
Screening Cc1cccc(CCNC(=O)C2CCCN(S(=O)(=O)c3cnc[nH]3)C2)c1 (stereo not drawn) returned DENV2 CPE inactive, INS-1E GSIS act inactive and F508del corr inactive.
CCOc1ccc(/C=N/NC(=O)c2ccccc2O)cc1CN1CC2CC(C1)c1cccc(=O)n1C2 (stereo not drawn) was read as DENV2 CPE 58, INS-1E GSIS act inactive, miR122 inh inactive, F508del corr inactive and ERAP1 inh inactive.
`CCOc1ccc2c(c1)C(C)=CC(C)(C)N2S(=O)(=O)c1ccc(NC(C)=O)cc1` gave DENV2 CPE inactive, INS-1E GSIS act inactive, miR122 inh inactive, F508del corr inactive, ERAP1 inh inactive and E-selectin induc inactive.
Screening Cc1noc(C)c1S(=O)(=O)Nc1ccc2c(c1)C(=O)N([C@@H](C)CO)C[C@@H](C)[C@@H](CN(C)C(=O)Nc1ccccc1)OCCCC[C@H](C)O2 returned DENV2 CPE inactive, INS-1E GSIS act inactive, miR122 inh inactive, F508del corr inactive, ERAP1 inh inactive and E-selectin induc inactive.
Screening C[C@H]1CN([C@@H](C)CO)C(=O)Cc2cc(NC(=O)CCCCCC(=O)Nc3ccccc3N)ccc2O[C@@H]1CN(C)Cc1ccc(C(F)(F)F)cc1 returned DENV2 CPE inactive, INS-1E GSIS act inactive, miR122 inh inactive, F508del corr inactive, ERAP1 inh inactive and E-selectin induc inactive.
For COc1cccc(C(=O)COC(=O)C2CC3CCCC(C2)C3=O)c1 (stereo not drawn) the results were DENV2 CPE inactive, INS-1E GSIS act inactive, miR122 inh inactive, F508del corr inactive and ERAP1 inh inactive.
For O=C(c1cccc(F)c1)N1C[C@@H]2[C@H](c3ccccc31)[C@@H](CO)N2C(=O)C1CCCC1 the results were DENV2 CPE inactive, INS-1E GSIS act inactive, miR122 inh inactive, F508del corr inactive, ERAP1 inh inactive and E-selectin induc inactive.
For C[C@@H]1CN([C@@H](C)CO)C(=O)c2cc(N(C)C)ccc2O[C@@H](C)CCCCO[C@H]1CN(C)C the results were INS-1E GSIS act inactive, miR122 inh inactive, F508del corr inactive and E-selectin induc inactive.
C[C@H]1CN([C@@H](C)CO)C(=O)Cc2cc(NC(=O)CCCCCC(=O)Nc3ccccc3N)ccc2O[C@H]1CN(C)Cc1ccc(Cl)c(Cl)c1 was read as DENV2 CPE inactive, INS-1E GSIS act inactive, miR122 inh inactive, F508del corr inactive, ERAP1 inh inactive and E-selectin induc 75.3.
Screening C=C[C@@]1(C)CC(=O)[C@]2(O)[C@@]3(C)[C@@H](O)CCC(C)(C)[C@@H]3[C@H](OC(C)=O)[C@H](O)[C@@]2(C)O1 returned DENV2 CPE inactive, INS-1E GSIS act 85, miR122 inh inactive, F508del corr inactive and ERAP1 inh inactive.
Screening CN(C)c1ccc(/C=C/c2ccc3c4ccccc4ccc3[n+]2-c2ccccc2)cc1 returned INS-1E GSIS act inactive, miR122 inh inactive, F508del corr inactive, ERAP1 inh inactive and E-selectin induc 217.

Screening data as filed in PubChem BioAssay.
